An excerpt weighted towards active compounds, which were near 2% of everything screened.
RAD54 inh: RAD54 (human) branch migration inhibition; 0.14% of 360,000 active; Q92698; inhibition, % at 10.4 µM; RAD54 Holliday junction branch migration, FAM/BHQ fluorescence;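 active means mean normalized replicate activity at least 40 and at least half of replicates scoring 40 or more; inconclusive means only one of the two criteria met; inactive means mean below 40 and under half of replicates reaching 40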;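 further: 0% = median of neutral control wells and 100% = median of positive control wells; inhibitors cause a drop in the FAM fluorescence signal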
Target sequence (Q92698 whole entry, looked up): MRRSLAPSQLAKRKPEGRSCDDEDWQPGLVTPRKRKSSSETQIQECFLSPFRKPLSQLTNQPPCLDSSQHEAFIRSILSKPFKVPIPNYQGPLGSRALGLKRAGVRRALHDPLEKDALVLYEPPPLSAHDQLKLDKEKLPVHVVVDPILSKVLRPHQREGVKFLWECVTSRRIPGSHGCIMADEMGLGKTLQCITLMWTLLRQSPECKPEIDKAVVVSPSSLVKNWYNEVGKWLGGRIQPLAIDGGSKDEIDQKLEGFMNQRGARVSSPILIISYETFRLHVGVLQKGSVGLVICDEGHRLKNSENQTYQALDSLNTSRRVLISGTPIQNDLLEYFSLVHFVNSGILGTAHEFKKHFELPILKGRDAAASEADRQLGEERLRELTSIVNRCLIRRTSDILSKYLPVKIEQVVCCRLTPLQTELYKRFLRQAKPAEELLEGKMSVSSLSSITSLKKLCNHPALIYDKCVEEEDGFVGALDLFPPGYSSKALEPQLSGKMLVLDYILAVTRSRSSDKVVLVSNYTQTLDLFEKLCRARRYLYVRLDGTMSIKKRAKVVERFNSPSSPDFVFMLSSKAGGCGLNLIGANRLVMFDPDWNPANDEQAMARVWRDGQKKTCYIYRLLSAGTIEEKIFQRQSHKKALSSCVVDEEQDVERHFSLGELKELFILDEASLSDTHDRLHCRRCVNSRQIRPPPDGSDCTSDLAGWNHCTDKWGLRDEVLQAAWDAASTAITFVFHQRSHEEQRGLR
rRNA inh HTS: selective bacterial rRNA inhibition in E. coli. E. coli WT GFP vs humanized-ribosome RFP mutants, fluorescence, 24 h; hits give low values; DMSO median 0, no signal -100. 1.6% of 350,000 active. GFP signal change (wild-type ribosome), % (concentration not given with the values);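 active means significant combined selectivity score with lowered wild-type GFP, culture density cut under 30%, mutant RFP and density less affected; inactive means any of these conditions unmet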
PglD DTNB: inhibitors of Campylobacter jejuni PglD acetyltransferase; purified PglD enzyme, DTNB colorimetric CoA detection; 0.098% of 360,000 active; inhibition, % at 12.5 µM; AID 602405; in the data active means inhibition above about 16%, passing the limit was not always enough; inconclusive means no clear call, values can overlap the other calls
Xi reactivation: X-chromosome reactivation activator; AID 743238; 0.055% of 360,000 active; XiGFP mouse fibroblasts, % GFP-positive cells imaging, 3 d; cells co-treated with 5-aza-dC sensitizer; scaled so ellipticine positive control = 100%; activation, % at 7.58 µM;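 active means mean normalized replicate activation at least 10% and every replicate at or above 10%; inconclusive means only one of the two criteria met; inactive means mean below 10% and not all replicates reach 10%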;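 further: 0% = median of on-plate neutral control wells and 100% = ellipticine 6 µM median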
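Schedule: 3 d treatment, 15 min room-temperature fixation; system: 68-5-11 XiGFP fibroblast line; buffer or medium: DMEM plus 5-aza-dC sensitizer; control set: ellipticine 6 µM positive control; compound: one concentration, pinned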
RAD52 anneal inh: RAD52 (human) annealing inhibition; P43351; recombinant RAD52 DNA annealing, FRET fluorescence; inhibition, % at 18.7 µM; 0.46% of 360,000 active;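 active means every replicate showing at least 50% inhibition; inconclusive means mean inhibition at least 50% but not in every replicate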
E-sel inducer: induces E-selectin expression in human endothelial cells; P16581; HUVEC E-selectin immunofluorescence imaging; normalized: neutral wells 0, TNF-alpha wells 100; activation, % at 7.58 µM; 0.37% of 260,000 active; AID 686992;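 active means mean E-selectin-positive cell signal at least 10% of the positive control, reached in at least 60% of replicates, without over 20% cell loss; inconclusive means no rule given, readout overlaps actives, possibly toxicity-flagged; inactive means the rest, including those meeting only one limit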
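Read-out: % PE-positive cells | Test system: HUVEC | Doses: One compound dose added by pin transfer | Buffer or medium: EGM-2 over gelatin coat | Signal: Immunofluorescence imaging | Benchmarks: TNF-alpha, DMSO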
HepG2 tox: cytotoxic compounds in HepG2 cells; shares compounds with rRNA inh HTS; HepG2 viability, ATP luminescence, 72 h; activity change, negative = cytotoxicity, unspecified at 26 µM; 30 tested, under 10 active; AID 743480;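 active means compounds whose fitted half-maximal signal-loss concentration is at most twice their highest valid dose; inconclusive means flat curve with 30 to 70% signal loss, or poor fit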
AID977621: wild-type E. coli growth inhibition versus H69 humanized strain – H69 mutant RFP, wild-type GFP, cherry-pick, dose response. shares compounds with rRNA inh HTS. fluorescence, 24 h. activity change, negative = inhibition at 50 µM. 1,900 tested, under 10 active. AID 977621;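 active means Wild-type ribosome reporter drop at least double the humanized mutant ribosome reporter drop, growth loss under a set limit; inconclusive means no clear call, values can overlap the other calls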;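 further: wild-type GFP and H69 mutant RFP strains grown together 50/50 in each well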
AID977628: growth of wild-type and h24-humanized E. coli strains – h24 mutant RFP vs wild-type GFP, cherry-pick, dose response; shares compounds with rRNA inh HTS; E. coli WT GFP strain growth, fluorescence, 24 h; activity change, negative = inhibition at 50 µM; 1,900 tested, under 10 active; AID 977628;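 active means compound lowering the normal-ribosome reporter at least twice as much as the humanized-ribosome reporter, growth loss under a set limit; inconclusive means no clear call, values can overlap the other calls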;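 further: wild-type GFP and h24 humanized RFP strains co-cultured 1 to 1 per well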
An asterisk follows results filed as active; ? = inconclusive; . = no result given; ! = a repeat was not active.

SMILES | RAD54 inh | rRNA inh HTS | PglD DTNB | Xi reactivation | RAD52 anneal inh | E-sel inducer | AID977621 | AID977628 | others
Cc1nnc2sc(SCC(=O)Nc3ccc(Br)cc3)nn2c1=O | . | -23.8* | . | 0.1 | -14.1 | 1.2 | -5.73 | .
CN(C)c1ccc(-c2nnn(Cc3ccccc3Br)n2)cc1 | 4.1 | -19.1* | 4.9 | . | -12.4 | . | ? | .
COc1cc(CC(=O)Nc2nc(C)cs2)cc(OC)c1OC | -8.2 | -19.1* | 1.8 | 0.0 | 7.9 | -2.1 | 2.99 | -3.31
[O-][n+]1ccccc1/C=C/c1ccccc1 | . | -26.2* | . | 0.5 | -6.3 | 5.8 | -11.5 | ?
CCC(=O)N1CC2(C1)[C@@H](c1ccccc1)[C@@H](CO)N2Cc1cccc(Cl)c1 | . | -5.8 | . | 0.0 | -1.2 | 0.1 | . | .
O=C(O)c1cc([N+](=O)[O-])ccc1NCc1ccccc1 | . | -25.1* | . | 0.0 | -10.2 | -0.2 | . | . | HepG2 tox=12.5
O=C(COc1cc(F)ccc1[N+](=O)[O-])NCCCc1ccccc1 | . | -27.4* | . | 0.1 | -8.0 | -0.3 | -1.39 | -7.18
O=C1CCCc2c1nc(-c1ccc([N+](=O)[O-])cc1)n2O | . | -17.5* | . | 0.9 | -9.6 | 4.2 | ? | ?
COC(=O)c1sc(-c2ccc(C(C)(C)C)cc2)cc1NC(=O)c1ccccc1C(=O)O | . | -16.8* | . | ? | -18.6 | 0.0 | -21.4 | .
COc1ccc(NC(=O)Nc2ccc3c(c2)[C@H]2C[C@@H](CC(=O)NCC4CC4)O[C@@H](CO)[C@H]2O3)cc1 | -10.2 | 0.9 | -2.4 | 0.0 | -1.6 | 0.3 | . | .
COc1ccc(S(=O)(=O)Nc2ccc3c(c2)C(=O)N([C@H](C)CO)C[C@H](C)[C@@H](CN(C)C(=O)Nc2ccccc2)OCCCC[C@H](C)O3)cc1 | -1.7 | -6.5 | 3.8 | 0.4 | . | -0.4 | . | .
Cn1c(=O)c2c(ncn2CC(O)CNc2ccc(F)cc2)n(C)c1=O (stereo unspecified) | . | -27.3* | . | 0.3 | -7.3 | 5.6 | -10.4 | -5.42
C[C@H]1Cn2cnc(C(=O)Nc3ccc(CNC(=O)OC(C)(C)C)cc3)c2C(=O)N1 | 3.9 | 16.3 | -1.8 | -0.1 | -3.0 | -0.2 | . | .
C[C@@H]1CN([C@@H](C)CO)C(=O)CCCn2nncc2CO[C@H]1CN(C)C(=O)Nc1cccc(C(F)(F)F)c1 | 5.1 | -17.3* | 0.3 | 0.1 | -7.4 | -0.1 | . | ?
COc1ccccc1NC(=O)c1ccc(S(=O)(=O)N(C)c2ccccc2OC)cc1 | -2.9 | -11.3 | 2.3 | 0.0 | -0.9 | 0.6 | . | .
CO[C@@H]1CN(C)C(=O)c2cc(NS(=O)(=O)c3cccc(F)c3)ccc2OC[C@@H](C)N(C(=O)Cc2cccnc2)C[C@H]1C | 4.5 | -3.7 | -0.3 | 0.1 | -12.3 | 0.1 | . | .
O=C1/C(=C/c2ccc(Cl)cc2)SC(=S)N1CCC(=O)N1CCCCC1CCO (stereo unspecified) | -6.6 | 7.4 | 2.2 | 0.1 | -41.0 | . | . | .
CNC[C@H]1Oc2ccc(NS(=O)(=O)c3ccc(Cl)cc3)cc2CC(=O)N([C@@H](C)CO)C[C@@H]1C | -4.6 | 3.1 | -1.2 | -0.5 | -4.7 | 0.1 | . | .
CC(C)(C)S(=O)(=O)Cc1nc(-c2ccc(Cl)c(Cl)c2)cs1 | . | -15.2* | . | -0.1 | -11.4 | -0.2 | -1.04 | -2.62
CCOc1cccc(-c2cc(N3CCN(CCO)CC3)n3nccc3n2)c1 | 10.6 | 3.0 | 0.1 | 0.4 | 18.3 | 2.2 | . | .
O=C1Cc2cc(S(=O)(=O)N3CCCCC3)ccc2N1 | -3.4 | -2.2 | 0.7 | -0.1 | -11.0 | . | . | .
Cc1noc(C)c1NC(=O)Nc1ccc2c(c1)C(=O)N([C@H](C)CO)C[C@@H](C)[C@@H](CN(C)C(=O)Nc1ccc3c(c1)OCO3)OCCCC[C@@H](C)O2 | 0.3 | -41.0* | -1.8 | 0.1 | 10.9 | -0.2 | . | ? | HepG2 tox=17.9
COc1ccc(N(CCC(=O)O)S(=O)(=O)c2ccc(C)cc2C)cc1 | . | -17.1* | . | 0.1 | -16.0 | 0.8 | 3.83 | -9.34
O=S(=O)(c1ccc(Cl)cc1)N1CCN=C1SCc1cccc(Cl)c1 | . | -22.6* | . | 0.1 | 0.4 | -1.5 | -5.46 | .
Cc1nn(-c2cccc(Cl)c2)nc1C(=O)O | . | -16.4* | . | 0.2 | -15.8 | . | -9.96 | .
SMILES | RAD54 inh | rRNA inh HTS | PglD DTNB | Xi reactivation | RAD52 anneal inh | E-sel inducer | AID977621 | AID977628 | others
CN1c2ccccc2-c2nc3ccccc3n2C1c1ccccn1 (stereo unspecified) | -10.1 | . | 1.2 | . | . | . | . | .
CCN(C(=O)CSc1cc(C)c2ccc(OC)cc2n1)C1CCS(=O)(=O)C1 (stereo unspecified) | -7.8 | -22.7* | -3.7 | 0.1 | -25.1 | -0.3 | -15.5 | -14
Cc1noc(C)c1NC(=O)Nc1ccc2c(c1)C(=O)N([C@H](C)CO)C[C@H](C)[C@H](CN(C)C(=O)Nc1ccc3c(c1)OCO3)OCCCC[C@@H](C)O2 | -1.8 | 4.7 | -0.8 | 0.3 | -3.2 | -0.4 | -7.1 | ?
CCc1cc(C(=O)N2CCCC(C(=O)c3cccc4ccccc34)C2)n(C)n1 (stereo unspecified) | . | -26.0* | . | 0.6 | -15.5 | 4.0 | -6.84 | .
COc1ccc(CC(=O)O/N=C(\N)c2ccc(Br)cc2)cc1OC | 1.2 | -16.6 | -6.0 | 0.0 | -7.2 | -0.9 | . | .
Cc1ccc(N2C(=S)NC3c4cc(Cl)ccc4OC2(C)C3C(=O)N(C)C)cc1 (stereo unspecified) | -2.5 | -21.6* | 4.7 | 0.2 | -2.7 | . | -13 | ?
Cc1occc1C(=O)Nc1ccc2c(c1)CCC2 | . | -12.9* | . | . | -5.4 | . | ? | ?
COc1ccc(OCCC(=O)OCC(=O)NCCC2=CCCCC2)cc1 | . | -24.2* | . | 0.0 | -11.6 | -0.1 | -12.8 | -9.71
C[C@@H]1CN([C@@H](C)CO)C(=O)Cc2cc(NC(=O)Cc3cn(C)c4ccccc34)ccc2O[C@H]1CN(C)C(=O)Nc1ccc(C(F)(F)F)cc1 | -7.1 | 0.8 | 0.5 | -1.3 | 1.5 | -1.4 | . | .
CC(C)NC(=O)Nc1cccc2c1O[C@H](CN(C)C(=O)NC(C)C)[C@@H](C)CN(C)C2=O | . | 0.3 | . | 0.2 | . | . | . | .
O=C(NC1CCCCC1)[C@H]1[C@H](CO)[C@H]2Cn3c(cccc3=O)[C@H]2N1CCc1ccccc1 | 0.8 | -4.2 | -2.0 | 0.0 | -5.7 | 0.0 | . | .
Cc1cc(C)nc(N/N=C/C2=C(N3CCOCC3)C(=C\c3ccc(Cl)cc3)/CC2)n1 | . | . | . | 0.4 | . | . | . | .
Cc1c(CCOC(=O)C23CC4CC(CC(C4)C2)C3)sc[n+]1Cc1ccccc1 | -2.1 | -27.2* | 0.6 | -0.1 | -8.6 | . | -1.89 | 2.81

Source: PubChem BioAssay (Broad Institute)
